UBC13 polyUb: inhibitors of human UBC13 polyubiquitin chain formation; 330,000 compounds, 0.47% hits; TR-FRET; AID 485273; inhibition, % at 20 µM; in the data active = inhibition above about 45%, passing the limit was not always enough
PREPL inhibitor: inhibitors of human prolyl oligopeptidase-like enzyme PREPL | Q4J6C6 | 320,000 compounds, 0.68% hits | AID 2751 | recombinant PREPL, fluorescence polarization activity-based probe | inhibition, % at 5.96 µM; in the data active = inhibition above about 43%;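 note: 0% = enzyme with DMSO and 100% = wells lacking enzyme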
MEKK2wt PB1 HTS: raises or lowers MEK5 binding to wildtype human MEKK2 PB1 domain; Q9Y2U5; bead flow cytometry, Alexa488-MEK5 binding to MEKK2 WT; actives lie on both sides; binding response (% of control), % at 10 µM; 290,000 compounds, 1.1% hits; in the data active = binding response below about 67% or above about 130%
MEKK3 PB1 HTS: modulators (inhibitors or enhancers) of MEK5 binding to human MEKK3 PB1 domain; 290,000 compounds, 1.4% hits; Q99759; binding response (% of control), % at 10 µM; AID 1529; bead-based flow cytometry, Alexa488-MEK5 binding to MEKK3; actives lie on both sides; 0 = blocked by unlabeled MEK5, 100 = vehicle;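 active = binding response more than 3 SD above or below the average of its plate-row segment, actives on both sides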;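 note: Alexa488 bead fluorescence after subtracting the streptavidin-only scavenger bead signal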
Apaf-1 inh: blocks human Apaf-1 apoptosome activity | inhibition, % at 20 µM | reconstituted apoptosome caspase-3 activity, DEVD-Rh110 fluorescence | 330,000 compounds, 0.71% hits; active = inhibition of at least 40% at 20 µM;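 note: plate controls were DMSO wells for no effect and DEVD-CHO caspase inhibitor wells for full effect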
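Medium: Hepes buffer, pH 7.5 / System: biochemical Apaf-1 apoptosome reconstitution / Measured by: Rh110 fluorescence, excitation 480 nm, emission 540 nm / Times: compound with Apaf-1, dATP, procaspase-3 30 min, then 50 min reaction, room temperature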
MEKK2mut PB1 HTS: signal of MEK5 binding to mutant human MEKK2 PB1 domain. bead flow cytometry, Alexa488-MEK5 binding to MEKK2 mutant. 290,000 compounds, 0.35% hits. AID 1530. percent response, % at 10 µM; in the data active = percent response above about 24%, passing the limit was not always enough
MEKK2wt confirm: raises or lowers MEK5 binding to wildtype human MEKK2, retest. binding response (% of control), % at 10 µM. shares compounds with MEKK3 PB1 HTS. bead flow cytometry, Alexa488-MEK5 binding to MEKK2 WT; actives lie on both sides. AID 1892. 5,900 compounds, 2.4% hits; in the data active = binding response below about 16% or above about 210%; inactive = in between
MEKK2mut confirm: signal of MEK5 binding to mutant human MEKK2, retest; shares compounds with MEKK3 PB1 HTS; bead flow cytometry, Alexa488-MEK5 binding to MEKK2 mutant; percent response, % at 10 µM; 5,900 compounds, 2% hits; in the data active = percent response mostly above about 71%, no sharp cut-off; inactive = mostly below about 38%;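 note: higher means compound restores mutant binding toward wildtype level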
MEKK3-MEK5 inh: confirmation of inhibitors of MEK5 binding to human MEKK3. shares compounds with MEKK3 PB1 HTS. bead flow cytometry, Alexa488-MEK5 binding to MEKK3; stronger effect = lower value. binding response (% of control), % at 10 µM. 5,900 compounds, 1.8% hits;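 active = binding response below 72% of control, or above a set upper limit, though filed actives all read lower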;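 note: 100% = DMSO only wells and 0% = binding blocked by excess unlabeled MEK5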
The depositor's hits bear a star; · = not tested or not shown; [ ] = dose if it differs, or a comment. Shown are actives, neighbours in structure and some others; about 3.1% of the full set was active somewhere.

SMILES	UBC13 polyUb	PREPL inhibitor	MEKK2wt PB1 HTS	MEKK3 PB1 HTS	Apaf-1 inh	MEKK2mut PB1 HTS	MEKK2wt confirm	MEKK2mut confirm	MEKK3-MEK5 inh
C=CCNC(=S)/N=c1/ccccn1C	0.3	-7.0	84.0	92.0	-1.2	-21.0	·	·	·
COc1ccc(C23CC4CC(CC(C4)C2)C3)cc1C(=O)NCCN(C)C	30.5	-22.6	140.0*	104.0	22.1	17.0	163.0	37.0	107.0
CC[C@H](C)[C@@H]1NC(=O)c2cc([N+](=O)[O-])cc(I)c2NCC[C@@H](C(N)=O)NC(=O)[C@H](CCCN=C(N)N)NC1=O	22.8	25.1	120.0	108.0	25.5	9.0	·	·	·
Cc1cc(-c2nnnn2-c2cc(Cl)cc(Cl)c2)no1	1.1	-9.9	112.0	131.0*	-12.7	26.0	99.0	-9.0	101.0
CC(=O)c1cc(F)ccc1OCC(=O)N1CCCc2ccccc21	2.9	4.2	96.0	100.0	12.3	-1.0	·	·	·
CCOC(=O)N1CCC(NC(=O)C2=CCN(S(=O)(=O)c3ccc(OC)cc3)CC2)CC1	-16.8	-0.5	121.0	128.0*	-2.2	29.0	98.0	0.0	96.0
Cc1ccc2oc(=O)c3cc(C(=O)NCCCN4CC(C)CC(C)C4)sc3c2c1 (centres undefined)	18.2	2.1	142.0*	101.0	22.9	13.0	·	·	·
COc1ccc(-c2cc3c(=O)n(CC(=O)NCCCN4CCC(N5CCCCC5)CC4)ncn3n2)cc1	27.1	7.8	122.0	102.0	18.2	8.0	·	·	·
CC1(C)CC(=O)C2=C(C1)Nc1ncnn1C2c1cccs1 (centres undefined)	-4.9	-0.7	124.0	145.0*	-21.2	1.0	110.0	6.0	107.0
O=C(CCNC(=O)c1ccc(Br)cc1)Nc1ccc(S(=O)(=O)N2CCOCC2)cc1	12.1	12.7	·	·	12.8	·	·	·	·
COc1ccc(C(=O)N2CCc3ccccc32)cc1	6.2	-1.3	100.0	122.0*	4.5	5.0	99.0	-6.0	98.0
O=C(NCCCN1CCOCC1)c1cc(Cl)ccc1[N+](=O)[O-]	14.4	1.1	114.0	206.0*	-7.7	2.0	99.0	2.0	100.0
Clc1ccc(-c2csc3ncnc(N4CCc5ccccc5C4)c23)cc1	2.7	-3.2	102.0	131.0*	3.9	0.0	106.0	-1.0	97.0
Cc1cccc(NC(=O)N2CCC(NC(=O)c3ccccc3C)CC2)c1	4.3	-8.0	2.0*[inhibitor]	2.0*[inhibitor]	0.0	-17.0	96.0	2.0	105.0
Cc1cccc(C(C)(C)C)c1OCCn1ccnc1	-6.5	7.8	-1.0*[inhibitor]	-1.0*[inhibitor]	19.9	-21.0	92.0	-5.0	98.0
O=C(CN1C(=O)c2ccccc2C1=O)Nc1cccc2cccnc12	14.2	-10.0	109.0	104.0	2.5	9.0	·	·	·
CC1CN(Cc2cc(=O)[nH]c(C3CC3)n2)CC(C)O1 (centres undefined)	-12.2	5.5	3.0*[inhibitor]	2.0*[inhibitor]	6.2	-16.0	106.0	5.0	103.0
CC(=O)c1cccc(NC2c3ccccc3C(=O)N2Cc2ccco2)c1 (centres undefined)	-3.9	4.2	119.0	134.0*	1.1	30.0	93.0	-3.0	93.0
CCC(COC)NCc1cn(-c2ccc(F)cc2F)nc1-c1ccccc1C (centres undefined)	2.6	-65.1	107.0	103.0	-3.7	-7.0	·	·	·
CC(C)CN(C(=O)COc1ccc(Br)cc1C=O)C1CCS(=O)(=O)C1 (centres undefined)	1.8	10.3	·	·	7.6	·	·	·	·
Cc1nnc(N)s1	4.9	1.6	82.0	73.0*[inhibitor]	-5.6	-37.0	101.0	0.0	101.0
OC(CNCc1ccccc1)Cn1ccc2ccccc21 (centres undefined)	4.1	7.6	133.0	102.0	-8.2	4.0	·	·	·
Cc1ccccc1N(CC(=O)NC1CCCC1)C(=O)C1(C)CC(=O)N=C2C=CC=CN21 (centres undefined)	13.3	4.9	68.0	46.0*[inhibitor]	-0.6	-4.0	100.0	-4.0	100.0

Screening results as filed in PubChem.
